How the values were obtained:
[1] = Inhibition of recombinant Leishmania major CK1.2 expressed in bacterial expression system using RRKHAAIGSpAYSITA as substrate in presence of [gamma-33P]ATP by radiometric assay
[2] = target: Receptor-interacting serine/threonine-protein kinase 3 (Homo sapiens, UniProt Q9Y572); test: Inhibition of recombinant human RIPK3 expressed in baculovirus infected Sf9 cells using MBP as substrate in presence of [gamma-33P]ATP by radiometric assay
Leishmania amazonensis = test: Antileishmanial activity against amastigote stage Leishmania amazonensis (MHOM/BR/73/M2269) infected in mouse RAW264.7 cells assessed as reduction in parasitic proliferation measured by SYBR Green 1 dye based fluorescence assay; assay type: functional, organism-based; details: MHOM/BR/73/M2269, RAW264.7
Summary of the method: (§1)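 RAW 264.7 macrophages seeded at 100,000 cells/well in DMEM with 10% heat-inactivated FBS, 24 h at 37 °C, 5% CO₂. Infected with plateau-phase promastigotes (parasite:macrophage 16:1) for 24 h. Compounds serially diluted, final 391 nM–100 μM. Amastigote viability read by SYBR Green I after lysis and 3 freeze-thaw cycles. IC50 by nonlinear regression against excipient-treated controls. Miltefosine reference.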

[3] = Selectivity index, ratio of CC50 for human MRC5 cells to IC50 for amastigote stage of Leishmania infantum (MHOM/FR/2008/LEM5700) infected in mouse RAW264.7 cells; assay type: toxicity, cell-based; details: read-out: Ratio CC50/IC50
Summary of the method: (§2)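 Selectivity index is CC50 on RAW 264.7 or MRC-5 cells divided by IC50 on intracellular amastigotes.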

Leishmania donovani = test: Antileishmanial activity against amastigote stage of Leishmania donovani (MHOM/ET/67/HU3) infected in mouse RAW264.7 cells assessed as reduction in parasitic proliferation measured by SYBR Green 1 dye based fluorescence assay; assay type: functional, organism-based; details: MHOM/ET/67/HU3, RAW264.7; summary of the method: as §1
[4] = Selectivity index, ratio of CC50 for human MRC5 cells to IC50 for amastigote stage of Leishmania donovani (MHOM/ET/67/HU3) infected in mouse RAW264.7 cells; assay type: toxicity, cell-based; details: read-out: Ratio CC50/IC50; summary of the method: as §2
[5] = Toxicity against Galleria mellonella larva assessed as cuticular darkening at 50 mg/kg measured for 7 days; assay type: organism-based; details: in vivo, 168 h, time 7 day
Summary of the method: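 G. mellonella larvae (6th stage, 260–320 mg), groups of ten. Injected in the 4th left pro-leg with 10 μL at 10–50 mg/kg; controls got PBS/DMSO (DMSO <40%). Kept in the dark at 37 °C. Survival and cuticular darkening scored daily for 7 days; death taken as no movement on stimulus. Kaplan-Meier with log-rank test; two independent experiments.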

[6] = Selectivity index, ratio of CC50 for human MRC5 cells to IC50 for amastigote stage of Leishmania braziliensis (MHOM/BR/75/M2903b) infected in mouse RAW264.7 cells; assay type: toxicity, cell-based; details: read-out: Ratio CC50/IC50; summary of the method: as §2
CDK9/cyclin T1 [7] = target: T1, CDK9/cyclin T1 (Homo sapiens, UniProt P50750); test: Inhibition of human recombinant CDK9/CyclinT expressed in baculovirus infected Sf9 cells using YSPTSPSYSPTSPSYSPTSPSKKK as substrate in presence of [gamma-33P]ATP by radiometric assay
Leishmania braziliensis = test: Antileishmanial activity against amastigote stage of Leishmania braziliensis (MHOM/BR/75/M2903b) infected in mouse RAW264.7 cells assessed as reduction in parasitic proliferation measured by SYBR Green 1 dye based fluorescence assay; assay type: functional, organism-based; summary of the method: as §1
Aurora kinase B [8] = target: T2, Aurora kinase B (Homo sapiens, UniProt Q96GD4); test: Inhibition of recombinant human AURKB expressed in baculovirus infected Sf9 cells using MBP as substrate in presence of [gamma-33P]ATP measured by radiometric assay
[9] = Selectivity index, ratio of CC50 for mouse RAW264.7 cells to IC50 for amastigote stage of Leishmania amazonensis (MHOM/BR/73/M2269) infected in mouse RAW264.7 cells; assay type: toxicity, cell-based; details: read-out: Ratio CC50/IC50; summary of the method: as §2
[10] = target: T3, Dual specificity tyrosine-phosphorylation-regulated kinase 1A (Rattus norvegicus, UniProt Q63470); test: Inhibition of recombinant rat DYRK1A (1 to 499 ) expressed in bacterial expression system using KKISGRLSPIMTEQ as substrate in presence of [gamma-33P]ATP measured by radiometric assay; details: for inhibition (INH): rat
Leishmania infantum = test: Antileishmanial activity against amastigote stage of Leishmania infantum (MHOM/FR/2008/LEM5700) infected in mouse RAW264.7 cells assessed as reduction in parasitic proliferation measured by SYBR Green 1 dye based fluorescence assay; assay type: functional, organism-based; details: MHOM/FR/2008/LEM5700, RAW264.7; summary of the method: as §1
[11] = target: Serine/threonine-protein kinase pim-1 (Homo sapiens, UniProt P11309); test: Inhibition of recombinant human PIM1 expressed in bacteria using histone H1 as substrate in presence of ATP measured after 30 mins by ADP-Glo assay; details: 0.5 h
Aurora kinase B [12] = target: T2, Aurora kinase B; test: Inhibition of recombinant human AURKB expressed in baculovirus infected Sf9 cells using MBP as substrate in presence of ATP measured after 30 mins by ADP-Glo assay; details: sf9, 0.5 h
[13] = target: Cyclin-dependent kinase 5/CDK5 activator 1 (Homo sapiens, UniProt Q00535); test: Inhibition of human recombinant CDK5/ p25 expressed in bacterial expression system using histone H1 as substrate in presence of ATP measured after 30 mins by ADP-Glo assay
CDK9/cyclin T1 [14] = target: T1, CDK9/cyclin T1; test: Inhibition of human recombinant CDK9/CyclinT expressed in baculovirus infected Sf9 cells using YSPTSPSYSPTSPSYSPTSPSKKK as substrate in presence of ATP measured after 30 mins by ADP-Glo assay
CDK2/Cyclin A2 = CDK2/Cyclin A2 (Homo sapiens, UniProt P24941); test: Inhibition of human CDK2/ cyclinA using histone H1 as substrate in presence of ATP measured after 30 mins by ADP-Glo assay; assay type: protein-complex assay
[15] = target: Dual specificity protein kinase CLK1 (Mus musculus, UniProt P22518); test: Inhibition of recombinant mouse CLK1 expressed in bacteria using GRSRSRSRSRSR as substrate in presence of ATP measured after 30 mins by ADP-Glo assay
[16] = target: T3, Dual specificity tyrosine-phosphorylation-regulated kinase 1A; test: Inhibition of recombinant rat DYRK1A (1 to 499 ) expressed in bacterial expression system using KKISGRLSPIMTEQ as substrate in presence of ATP measured after 30 mins by ADP-Glo assay; details: 0.5 h

T2 sequence (Q96GD4 whole entry): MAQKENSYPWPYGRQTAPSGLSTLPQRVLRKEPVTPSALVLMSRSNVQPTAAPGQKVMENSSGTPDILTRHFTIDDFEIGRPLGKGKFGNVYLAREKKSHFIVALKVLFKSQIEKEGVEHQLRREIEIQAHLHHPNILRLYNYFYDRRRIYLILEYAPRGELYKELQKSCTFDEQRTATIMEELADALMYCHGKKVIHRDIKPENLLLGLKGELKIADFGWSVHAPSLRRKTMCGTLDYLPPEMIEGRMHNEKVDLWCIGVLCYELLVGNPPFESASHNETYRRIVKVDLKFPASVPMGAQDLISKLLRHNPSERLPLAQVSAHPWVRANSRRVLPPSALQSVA
Sequence of Receptor-interacting serine/threonine-protein kinase 3 (Q9Y572 whole entry): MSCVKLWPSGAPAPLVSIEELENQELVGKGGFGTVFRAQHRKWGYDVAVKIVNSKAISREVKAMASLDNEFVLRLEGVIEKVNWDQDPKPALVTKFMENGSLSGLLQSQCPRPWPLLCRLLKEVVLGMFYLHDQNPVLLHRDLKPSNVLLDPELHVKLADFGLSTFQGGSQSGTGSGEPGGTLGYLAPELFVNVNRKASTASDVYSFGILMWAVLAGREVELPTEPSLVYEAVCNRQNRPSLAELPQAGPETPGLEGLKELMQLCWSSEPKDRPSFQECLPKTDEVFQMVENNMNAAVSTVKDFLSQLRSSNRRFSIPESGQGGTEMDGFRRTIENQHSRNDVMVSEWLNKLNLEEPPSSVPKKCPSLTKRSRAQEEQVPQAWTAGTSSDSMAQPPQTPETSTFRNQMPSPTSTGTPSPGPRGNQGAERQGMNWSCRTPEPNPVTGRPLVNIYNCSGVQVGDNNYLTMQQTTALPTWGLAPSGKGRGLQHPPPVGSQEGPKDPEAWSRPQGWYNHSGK
Sequence of Serine/threonine-protein kinase pim-1 (P11309 whole entry): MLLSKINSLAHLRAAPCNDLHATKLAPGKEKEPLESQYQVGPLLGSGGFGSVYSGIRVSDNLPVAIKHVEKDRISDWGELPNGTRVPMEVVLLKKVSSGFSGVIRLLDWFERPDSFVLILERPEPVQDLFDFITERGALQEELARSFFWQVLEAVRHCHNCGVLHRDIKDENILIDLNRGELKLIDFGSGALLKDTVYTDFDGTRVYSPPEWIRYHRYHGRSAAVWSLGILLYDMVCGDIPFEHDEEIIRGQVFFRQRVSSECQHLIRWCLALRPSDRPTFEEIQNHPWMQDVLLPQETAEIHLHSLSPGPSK
T1 sequence (O60563 whole entry): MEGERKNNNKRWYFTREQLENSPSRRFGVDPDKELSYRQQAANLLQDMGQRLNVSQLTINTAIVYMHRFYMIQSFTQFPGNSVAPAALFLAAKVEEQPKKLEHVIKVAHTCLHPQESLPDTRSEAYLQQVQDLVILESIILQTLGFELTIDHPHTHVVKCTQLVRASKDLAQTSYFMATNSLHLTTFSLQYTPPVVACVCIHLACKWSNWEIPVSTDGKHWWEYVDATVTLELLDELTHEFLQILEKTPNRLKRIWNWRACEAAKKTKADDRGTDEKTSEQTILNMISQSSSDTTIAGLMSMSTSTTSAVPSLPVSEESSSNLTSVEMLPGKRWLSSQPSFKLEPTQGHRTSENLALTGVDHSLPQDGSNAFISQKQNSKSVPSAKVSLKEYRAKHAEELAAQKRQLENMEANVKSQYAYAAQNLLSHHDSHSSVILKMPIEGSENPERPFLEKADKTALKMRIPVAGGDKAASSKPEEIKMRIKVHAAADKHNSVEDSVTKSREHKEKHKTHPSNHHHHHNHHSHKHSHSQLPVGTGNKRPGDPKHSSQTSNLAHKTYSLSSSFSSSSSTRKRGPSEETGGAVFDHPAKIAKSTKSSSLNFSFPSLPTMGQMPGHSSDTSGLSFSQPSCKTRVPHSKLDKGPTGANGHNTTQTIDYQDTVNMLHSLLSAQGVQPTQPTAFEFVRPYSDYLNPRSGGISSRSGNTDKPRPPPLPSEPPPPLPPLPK
T1 sequence (P50750 whole entry): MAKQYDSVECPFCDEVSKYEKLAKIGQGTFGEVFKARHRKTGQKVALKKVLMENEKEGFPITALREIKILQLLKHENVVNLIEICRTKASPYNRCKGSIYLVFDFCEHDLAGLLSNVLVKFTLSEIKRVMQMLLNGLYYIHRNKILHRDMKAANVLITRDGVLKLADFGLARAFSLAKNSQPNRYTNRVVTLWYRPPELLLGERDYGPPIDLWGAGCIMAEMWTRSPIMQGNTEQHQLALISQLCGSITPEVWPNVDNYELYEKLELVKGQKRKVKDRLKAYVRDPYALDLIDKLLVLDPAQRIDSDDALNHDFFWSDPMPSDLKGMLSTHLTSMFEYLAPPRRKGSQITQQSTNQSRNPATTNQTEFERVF
Sequence of Cyclin-dependent kinase 5/CDK5 activator 1 (Q00535 whole entry): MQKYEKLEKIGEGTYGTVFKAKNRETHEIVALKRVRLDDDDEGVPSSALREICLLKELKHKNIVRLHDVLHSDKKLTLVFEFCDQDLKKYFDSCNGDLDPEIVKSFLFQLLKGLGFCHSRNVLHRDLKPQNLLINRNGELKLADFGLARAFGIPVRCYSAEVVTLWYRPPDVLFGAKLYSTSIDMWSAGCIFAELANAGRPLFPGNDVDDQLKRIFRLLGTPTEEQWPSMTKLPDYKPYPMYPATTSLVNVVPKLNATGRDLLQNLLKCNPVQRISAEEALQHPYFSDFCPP
Sequence of Cyclin-dependent kinase 5/CDK5 activator 1 (Q15078 whole entry, further chain): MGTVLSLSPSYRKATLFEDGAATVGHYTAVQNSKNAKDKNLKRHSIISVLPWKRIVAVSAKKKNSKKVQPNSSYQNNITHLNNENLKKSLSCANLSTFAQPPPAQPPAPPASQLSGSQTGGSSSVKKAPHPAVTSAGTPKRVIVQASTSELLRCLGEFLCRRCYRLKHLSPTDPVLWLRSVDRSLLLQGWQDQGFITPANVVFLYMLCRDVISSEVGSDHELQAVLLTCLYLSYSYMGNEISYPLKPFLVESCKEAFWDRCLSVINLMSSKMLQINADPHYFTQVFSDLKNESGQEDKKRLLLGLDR
Sequence of Dual specificity protein kinase CLK1 (P22518 whole entry): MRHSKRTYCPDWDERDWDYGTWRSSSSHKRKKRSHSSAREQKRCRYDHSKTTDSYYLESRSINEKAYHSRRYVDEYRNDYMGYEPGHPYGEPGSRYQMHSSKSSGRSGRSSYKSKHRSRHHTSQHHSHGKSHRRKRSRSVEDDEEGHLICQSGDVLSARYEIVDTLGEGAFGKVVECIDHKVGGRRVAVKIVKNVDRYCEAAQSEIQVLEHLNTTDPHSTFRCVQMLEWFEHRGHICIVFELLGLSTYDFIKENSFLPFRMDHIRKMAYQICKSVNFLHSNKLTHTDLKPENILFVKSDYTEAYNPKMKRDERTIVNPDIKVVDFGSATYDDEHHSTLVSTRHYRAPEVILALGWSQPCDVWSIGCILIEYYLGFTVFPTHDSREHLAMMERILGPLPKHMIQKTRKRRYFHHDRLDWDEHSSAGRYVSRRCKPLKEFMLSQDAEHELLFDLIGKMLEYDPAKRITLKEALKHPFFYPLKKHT

SMILES	IC50 [1]	inhibition (INH) [2]	IC50 (Leishmania amazonensis)	selectivity ratio [3]	IC50 (Leishmania donovani)	selectivity ratio [4]	Activity [5]	selectivity ratio [6]	IC50 (CDK9/cyclin T1 [7])	IC50 (Leishmania braziliensis)	inhibition (INH) (Aurora kinase B [8])	selectivity ratio [9]	inhibition (INH) [10]	IC50 (Leishmania infantum)	inhibition (INH) [11]	inhibition (INH) (Aurora kinase B [12])	IC50 [13]	IC50 (CDK9/cyclin T1 [14])	IC50 (CDK2/Cyclin A2)	IC50 [15]	other results
CSc1nccc(-c2c(-c3ccccc3)nc3c(N(C)C)nccn23)n1	3.5 µM	Not Active	5.99 µM	6.5	17.6 µM	4.6	Non-Toxic	1.8	> 10 µM	45.6 µM	Not Active	5.6	Not Active	12.5 µM	–	–	–	–	–	–	–
CSc1nccc(-c2c(-c3ccc(F)cc3)nc3c(N(C)C)nccn23)n1	1 µM	Not Active	12.5 µM	10.8	10.4 µM	6.4	Non-Toxic	1.1	> 10 µM	63.5 µM	Not Active	2.9	Not Active	6.2 µM	–	–	–	–	–	–	–
CN(C)c1nccn2c(-c3cncnc3)c(-c3ccc(F)cc3)nc12	–	–	> 50 µM	–	> 50 µM	–	Non-Toxic	4.4	–	22.8 µM	–	–	–	> 50 µM	Not Active	Not Active	> 10 µM	> 10 µM	> 10 µM	> 10 µM	inhibition (INH) [16]: Not Active
CN(C)c1nccn2c(-c3ccc4[nH]ncc4c3)c(-c3ccc(F)cc3)nc12	–	–	> 12.5 µM	2	> 12.5 µM	2	Non-Toxic	2	–	> 12.5 µM	–	0.6	–	12.9 µM	Not Active	Not Active	> 10 µM	> 10 µM	> 10 µM	> 10 µM	inhibition (INH) [16]: Not Active
CSc1nccc(-c2c(-c3ccc(F)cc3)nc3c(N)nccn23)n1	0.65 µM	Not Active	> 12.5 µM	1.5	> 12.5 µM	1.5	Non-Toxic	1.5	> 10 µM	> 12.5 µM	Not Active	> 0.9	–	> 12.5 µM	–	–	–	–	–	–	IC50 [10]: 2 µM
CSc1nccc(-c2c(-c3ccc(F)cc3)nc3c(Cl)nccn23)n1	> 10 µM	Not Active	> 100 µM	–	> 100 µM	–	Non-Toxic	1.1	> 10 µM	74 µM	Not Active	–	Not Active	> 100 µM	–	–	–	–	–	–	–
CN(C)c1nccn2c(-c3ccnc(N)n3)c(-c3ccccc3)nc12	0.035 µM	Not Active	23.4 µM	–	> 100 µM	–	Non-Toxic	1	> 10 µM	56.5 µM	Not Active	1.9	Not Active	> 100 µM	–	–	–	–	–	–	–
CN(C)c1nccn2c(-c3cnn(C)c3)c(-c3ccc(F)cc3)nc12	–	–	> 25 µM	38.5	1.27 µM	78.7	Non-Toxic	4	–	> 25 µM	–	0.6	–	2.6 µM	Not Active	Not Active	> 10 µM	> 10 µM	> 10 µM	> 10 µM	inhibition (INH) [16]: Not Active
CSc1nccc(-c2c(-c3ccccc3)nc3c(Cl)nccn23)n1	5 µM	Not Active	3.2 µM	17.3	9.82 µM	3.4	Non-Toxic	1.9	> 10 µM	17.7 µM	Not Active	15.8	Not Active	1.93 µM	–	–	–	–	–	–	–
CN(C)c1nccn2c(-c3ccnc(N)n3)c(-c3ccc(F)cc3)nc12	0.042 µM	Not Active	6.12 µM	15.2	9.97 µM	10	Non-Toxic	4.1	> 10 µM	24.3 µM	Not Active	6.9	Not Active	6.55 µM	–	–	–	–	–	–	–
